According to publication PMC8988011 (The Journal of Biological Chemistry, 2022):
One block for each molecule: values may come before it.

Tests used:
LATS2 = biological target: T1, LATS2 (Homo sapiens, UniProt Q9NRM7); experiment: Kinase assay; assay type: biochemical
T1 sequence (Q9NRM7 553-1088 limits assumed): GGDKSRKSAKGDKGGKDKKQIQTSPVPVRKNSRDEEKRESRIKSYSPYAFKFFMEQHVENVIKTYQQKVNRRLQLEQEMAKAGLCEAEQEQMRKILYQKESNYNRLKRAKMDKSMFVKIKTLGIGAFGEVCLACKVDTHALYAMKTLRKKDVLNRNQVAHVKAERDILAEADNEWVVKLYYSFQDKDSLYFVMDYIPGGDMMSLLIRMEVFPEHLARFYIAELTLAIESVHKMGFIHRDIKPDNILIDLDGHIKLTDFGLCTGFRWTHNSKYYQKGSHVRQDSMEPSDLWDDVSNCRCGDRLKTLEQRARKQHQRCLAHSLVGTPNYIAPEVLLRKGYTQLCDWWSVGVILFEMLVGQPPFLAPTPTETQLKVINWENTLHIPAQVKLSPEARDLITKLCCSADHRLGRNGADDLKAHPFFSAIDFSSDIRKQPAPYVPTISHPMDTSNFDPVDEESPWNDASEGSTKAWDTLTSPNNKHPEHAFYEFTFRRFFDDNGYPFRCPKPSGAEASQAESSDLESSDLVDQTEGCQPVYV
Method in brief: (§1)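 LATS1 and LATS2 activity was measured with a fluorescence kinase/ADP kit following the maker's protocol in 384-well format. IC50 came from dose-response inhibition curves at 400 μM ATP. Mode of inhibition was assessed from Lineweaver-Burk plots of reaction velocity at ATP 100 to 400 μM. Three independent experiments, means ± SD.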

LATS1 = biological target: T2, LATS1 (Homo sapiens, UniProt O95835); experiment: Kinase assay; assay type: biochemical
T2 sequence (O95835 589-1130 limits assumed): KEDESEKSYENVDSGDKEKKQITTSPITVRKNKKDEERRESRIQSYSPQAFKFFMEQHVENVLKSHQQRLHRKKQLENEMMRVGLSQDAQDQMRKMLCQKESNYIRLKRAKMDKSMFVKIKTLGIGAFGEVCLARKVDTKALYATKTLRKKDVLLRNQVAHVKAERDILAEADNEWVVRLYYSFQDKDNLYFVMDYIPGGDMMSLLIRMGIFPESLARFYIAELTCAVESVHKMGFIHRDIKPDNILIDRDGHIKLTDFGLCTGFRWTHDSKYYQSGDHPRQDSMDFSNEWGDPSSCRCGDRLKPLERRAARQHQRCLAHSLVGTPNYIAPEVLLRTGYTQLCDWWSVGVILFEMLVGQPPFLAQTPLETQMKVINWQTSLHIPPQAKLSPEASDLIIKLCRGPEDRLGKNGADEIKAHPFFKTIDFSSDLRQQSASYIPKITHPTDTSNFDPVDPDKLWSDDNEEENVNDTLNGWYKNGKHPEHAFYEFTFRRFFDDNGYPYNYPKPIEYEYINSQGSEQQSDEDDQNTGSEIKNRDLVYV
Method in brief: as §1

SKOV3 cells [1] = experiment: Growth in U-bottom low-attachment plates; assay type: cell-based, Human; settings: with GA-017, 4 days, Fig. 3J
MSK1 = MSK1 (Homo sapiens, UniProt O75582); experiment: Kinase panel assay; assay type: biochemical
MSK1, sequence (O75582 whole entry): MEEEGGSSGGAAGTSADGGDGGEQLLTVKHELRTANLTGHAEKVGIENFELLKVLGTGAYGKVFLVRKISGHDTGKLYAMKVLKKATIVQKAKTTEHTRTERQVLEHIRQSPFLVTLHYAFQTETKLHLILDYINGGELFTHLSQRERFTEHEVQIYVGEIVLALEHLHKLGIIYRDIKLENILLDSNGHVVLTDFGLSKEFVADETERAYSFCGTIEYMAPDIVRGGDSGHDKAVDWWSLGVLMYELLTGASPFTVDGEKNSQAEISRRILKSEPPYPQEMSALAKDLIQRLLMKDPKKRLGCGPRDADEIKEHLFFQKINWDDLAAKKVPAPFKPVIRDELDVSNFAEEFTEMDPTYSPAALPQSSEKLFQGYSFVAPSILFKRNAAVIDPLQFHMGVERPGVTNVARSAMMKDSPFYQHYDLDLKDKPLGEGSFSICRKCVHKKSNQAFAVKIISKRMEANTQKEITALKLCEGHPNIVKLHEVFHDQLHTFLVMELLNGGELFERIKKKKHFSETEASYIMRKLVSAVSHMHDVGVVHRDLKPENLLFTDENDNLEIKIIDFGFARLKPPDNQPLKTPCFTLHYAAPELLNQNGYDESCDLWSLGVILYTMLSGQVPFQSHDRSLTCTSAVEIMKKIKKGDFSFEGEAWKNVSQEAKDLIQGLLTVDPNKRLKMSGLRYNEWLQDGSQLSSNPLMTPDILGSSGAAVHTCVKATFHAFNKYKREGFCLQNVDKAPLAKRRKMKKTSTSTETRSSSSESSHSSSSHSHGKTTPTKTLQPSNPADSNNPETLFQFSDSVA

SKOV3 cells [2] = experiment: Growth in 2D monolayer culture, ATP assay; assay type: cell-based, Human; settings: 10 μM; Fig. 1D
Method in brief: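 SKOV3 monolayers were grown in medium without gellan gum on cell-attachable 96-well flat-bottom plates at 700 cells/well, 37 °C, 5% CO2, humidified. Cultures received 10 μM test compound or DMSO vehicle. Cell number was followed over time by ATP assay, and each day's value was normalized to day 0.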

PKACα = PKACα (Homo sapiens, UniProt P17612); experiment: Kinase panel assay; assay type: biochemical
SGK3 = biological target: T3, SGK3 (Homo sapiens, UniProt Q96BR1); experiment: Kinase panel assay; assay type: biochemical
T3 sequence (Q96BR1 1-496): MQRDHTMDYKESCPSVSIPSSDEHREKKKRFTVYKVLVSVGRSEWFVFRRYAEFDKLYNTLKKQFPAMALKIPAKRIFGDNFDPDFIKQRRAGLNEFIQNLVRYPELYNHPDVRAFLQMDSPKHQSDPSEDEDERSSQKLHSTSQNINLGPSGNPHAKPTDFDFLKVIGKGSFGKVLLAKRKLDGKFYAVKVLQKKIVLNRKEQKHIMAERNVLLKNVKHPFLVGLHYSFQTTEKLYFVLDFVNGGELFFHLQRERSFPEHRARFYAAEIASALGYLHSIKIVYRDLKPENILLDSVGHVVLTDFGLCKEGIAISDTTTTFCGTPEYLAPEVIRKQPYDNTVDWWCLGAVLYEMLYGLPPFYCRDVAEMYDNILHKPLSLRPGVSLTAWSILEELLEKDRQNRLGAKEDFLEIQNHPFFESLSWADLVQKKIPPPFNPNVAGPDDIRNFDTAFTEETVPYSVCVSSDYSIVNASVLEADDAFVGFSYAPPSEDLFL

SKOV3 cells [3] = experiment: Growth in gellan gum–containing medium; assay type: cell-based, Human; settings: 10 μM, maximally effective concentration
Method in brief: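 SKOV3 cells were suspended in medium with 0.015% (w/v) gellan gum and seeded at 2000 cells/well in 96-well flat-bottom low-attachment plates, 37 °C, 5% CO2. A test compound concentration series or DMSO vehicle was applied for 4 days. Cell number was read by ATP assay and expressed as % of DMSO control.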

p70S6K = p70S6K (Homo sapiens, UniProt P23443); experiment: Kinase panel assay; assay type: biochemical
p70S6K, sequence (P23443 whole entry): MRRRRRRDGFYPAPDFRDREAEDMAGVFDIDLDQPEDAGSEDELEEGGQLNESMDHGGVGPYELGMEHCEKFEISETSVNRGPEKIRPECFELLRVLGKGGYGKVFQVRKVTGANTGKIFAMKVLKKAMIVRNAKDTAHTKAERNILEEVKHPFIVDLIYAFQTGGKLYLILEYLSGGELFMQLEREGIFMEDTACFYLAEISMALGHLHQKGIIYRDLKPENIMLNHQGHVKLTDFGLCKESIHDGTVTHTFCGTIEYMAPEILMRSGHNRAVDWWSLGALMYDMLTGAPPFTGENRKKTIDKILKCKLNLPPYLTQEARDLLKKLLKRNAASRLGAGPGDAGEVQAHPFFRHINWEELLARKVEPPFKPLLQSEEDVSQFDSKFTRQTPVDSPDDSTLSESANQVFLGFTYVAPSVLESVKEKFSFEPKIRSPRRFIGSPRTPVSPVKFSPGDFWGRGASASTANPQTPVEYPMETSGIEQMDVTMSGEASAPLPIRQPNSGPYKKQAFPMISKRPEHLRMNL

SGK2 = biological target: T4, SGK2 (Homo sapiens, UniProt Q9HBY8); experiment: Kinase panel assay; assay type: biochemical
T4 sequence (Q9HBY8 1-367): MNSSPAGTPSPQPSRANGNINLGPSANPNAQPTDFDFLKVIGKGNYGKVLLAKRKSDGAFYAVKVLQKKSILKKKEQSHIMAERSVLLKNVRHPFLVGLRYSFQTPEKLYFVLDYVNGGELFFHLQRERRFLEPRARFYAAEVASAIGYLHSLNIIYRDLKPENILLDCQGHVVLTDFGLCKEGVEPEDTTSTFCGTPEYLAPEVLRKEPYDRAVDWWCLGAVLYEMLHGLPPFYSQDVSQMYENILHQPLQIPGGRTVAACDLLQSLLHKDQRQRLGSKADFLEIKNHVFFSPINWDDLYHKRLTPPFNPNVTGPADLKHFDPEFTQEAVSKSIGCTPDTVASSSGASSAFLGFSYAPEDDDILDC

[4] = tested on: mouse intestinal organoids; experiment: Organoid culture in Matrigel; assay type: cell-based; settings: 10 μM, up to 9 days, vs vehicle
A431 cells = experiment: Hanging drop cell culture, ATP assay; assay type: cell-based, Human; settings: 10 μM, 2 days
Method in brief: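 A431 cells at 50,000 cells/ml received 10 μM test compound or DMSO. They were then hung as 10 μl drops (15 per lid) over a PBS-filled dish and cultured 2 days at 37 °C. Pooled drops were assayed for cell number by ATP assay, as % of DMSO control. 11 independent experiments, means ± SD, Student's t test.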

PKACβ = PKACβ (Homo sapiens, UniProt P22694); experiment: Kinase panel assay; assay type: biochemical
[5] = tested on: LATS1-deleted or LATS2-deleted SKOV3 cells; experiment: Growth of LATS knockout cells in U-bottom low-attachment plates, ATP assay; assay type: cell-based, Human; settings: 10 μM, 4 days
MDCK cells = experiment: Cyst culture in Matrigel; assay type: cell-based, canine; settings: 10 μM, 6 days
Method in brief: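 MDCK cells at 1.1 × 10^4 cells/ml in medium with 0.2% Matrigel GFR were plated onto a pre-set Matrigel GFR layer (15 min, 37 °C). Medium holding 10-fold concentrated test compound or DMSO was added, and plates were incubated for 6 days at 37 °C. Cysts (>30 μm diameter) were counted and sized by automated imaging. Three independent experiments, means ± SD, Student's t test.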

- inhibition of LATS2 (LATS2; compared with GA-017, Fig. S7): comparable inhibition
- inhibition of LATS1 (LATS1; compared with GA-017, Fig. S7): comparable inhibition
Molecule: CC/C(=N\NC(=O)C(C)Nc1ccccc1)c1ccc(O)c(C)c1O (stereo not shown) [GA-002, (E)-N'-(1-(2,4-dihydroxy-3-methylphenyl)propylidene)-2-(phenylamino)propanehydrazide]

Molecule: Verteporfin
- effect on the growth-promoting effect of GA-017 (SKOV3 cells [1]): abolished the growth-promoting effect of GA-017

- IC50 (MSK1): < 40 nM
- IC50 (PKACα): < 40 nM
- IC50 (SGK3): < 40 nM
- IC50 (LATS2): 3.92 ± 0.42 nM
- Ki (LATS2): 0.25 ± 0.03 nM
- IC50 (p70S6K): < 40 nM
- IC50 (SGK2): < 40 nM
- IC50 (PKACβ): < 40 nM
- IC50 (LATS1): 4.1 ± 0.79 nM
- Ki (LATS1): 0.58 ± 0.11 nM
Molecule: CC/C(=N\NC(=O)NCc1cccc(O)c1)c1ccc(O)c(C)c1O [GA-017, (E)-2-(1-(2,4-dihydroxy-3-methylphenyl)propylidene)-N-(3-hydroxybenzyl)hydrazine-1-carboxamide]
- cell growth under 2D conditions (SKOV3 cells [2]): did not affect cell growth
- increase in the number of SKOV3 cells (SKOV3 cells [3]): over 2 fold
- ex vivo formation of intestinal organoids [4]: significantly enhanced the ex vivo formation of intestinal organoids
- growth of spheroids formed in hanging drops (A431 cells): promoted the growth of spheroids
- growth-promoting effect on LATS1- or LATS2-deleted cells [5]: did not exhibit a growth-promoting effect
- number of cysts versus vehicle control (DMSO) (MDCK cells): 1.5 fold
